# Jurkat NFkB inh – inhibitors of induced NF-kB luciferase reporter, primary screen, TCR NF-kB activation inhibitor project, cell-based, luminescence, uHTS | 330,000 compounds, 0.53% hits | AID 435003, 2010 | inhibition, % at 4 µM | Jurkat, PMA/ionomycin-induced NF-kB luciferase reporter; in the data active = inhibition above about 50%
# GalR3 antagonist – GalR3 antagonists in HEK293 cells, primary screen, cell-based, fluorescence readout; inhibition, % at 3 µM; HEK293 GalR3-CNG cAMP membrane potential fluorescence; galR3 body fused to GalR1 C-terminus; 360,000 compounds, 0.44% hits; Galanin receptor type 3 (Homo sapiens), O60755;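 active = inhibition above the screen-wide average plus 3 SD, cut at about 13% in these data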;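 note: forskolin and galanin both at EC90 stimulate the cells; cAMP rise reported by CNG channel membrane potential dye signal; 0% = forskolin plus galanin with DMSO and 100% = forskolin alone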
# Target sequence (O60755 1-299 limits assumed): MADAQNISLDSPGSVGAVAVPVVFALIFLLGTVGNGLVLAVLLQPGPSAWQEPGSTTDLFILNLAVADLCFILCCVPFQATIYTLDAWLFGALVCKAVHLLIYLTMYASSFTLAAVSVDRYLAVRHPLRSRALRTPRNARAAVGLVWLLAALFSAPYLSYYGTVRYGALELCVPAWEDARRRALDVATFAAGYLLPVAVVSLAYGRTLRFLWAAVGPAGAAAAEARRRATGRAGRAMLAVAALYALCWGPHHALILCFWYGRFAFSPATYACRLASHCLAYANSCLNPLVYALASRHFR
# Gli-Sufu block – Gli-Sufu pathway antagonists, primary screen, luciferase luminescence, Sufu-KO-LIGHT cells, uHTS; Sufu-KO-LIGHT fibroblasts, Gli luciferase reporter luminescence; inhibition, % at 5 µM; 340,000 compounds, 0.74% hits; AID 588413, 2011;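 active = inhibition above about 55%, limit read from the data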;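 note: 0% = DMSO-treated cells and 100% = wells with medium but no cells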
# NR2E3 ag-1 – NR2E3 agonists in two-hybrid cells, primary screen, cell-based, luminescence, CHO-S, Gal4-NCOR/VP16-NR2E3 | inhibition of corepressor binding, % at 3.98 µM | luciferase | AID 602229, 2012 | Photoreceptor-specific nuclear receptor (Homo sapiens), Q9Y5X4 | 360,000 compounds, 0.35% hits;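 active = inhibition above the mean of all tested compounds plus 3 SD, cut at about 70% in these data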;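 note: 0% = DMSO with NR2E3 transfected cells and 100% = cells lacking NR2E3 construct; higher means lower luciferase signal from less NR2E3 corepressor binding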
# NR2E3 ag-2 – inhibitors of NR2E3-RetCOR corepressor binding, primary screen, NR2E3 agonist project, biochemical, TR-FRET, GST-NR2E3, biotin-RetCOR; Photoreceptor-specific nuclear receptor (Homo sapiens), Q9Y5X4; 1536-well; inhibition of corepressor binding, % at 4.78 µM; 320,000 compounds, 0.12% hits; AID 2300, 2010;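 active = percent inhibition above the cutoff of mean plus 3 SD of all tested compounds, set per screening campaign, cut at about 20% in these data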;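 note: 0% = DMSO wells and 100% = biotin wells as full block of FRET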
#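 System: GST-tagged NR2E3 plus biotinylated RetCOR corepressor; Amount: 1.35 nM GST-tagged NR2E3 final; Dosing: single nominal compound dose of 4.8 µM; Schedule: 5 h incubation at 4 °C; Technique: TR-FRET with europium anti-GST and streptavidin-D2, 340 nm excitation; Controls: biotin wells as high control, 0.6% DMSO wells as low control.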
# 697 NFkB inh – inhibitors of PMA/ionomycin-induced NF-kB reporter, 697 cells, primary screen, B-cell NF-kB inhibitor project, cell-based, luminescence, uHTS; 697 B-cell NF-kB luciferase reporter, 16 h; inhibition, % at 4 µM; 330,000 compounds, 0.33% hits; in the data active = inhibition above about 35%
# NR2E3 ag confirm – NR2E3 agonists, confirmation, biochemical, TR-FRET; shares compounds with NR2E3 ag-2; cell-free NR2E3 corepressor release, 5 h; activation (reported as inhibition), % at 3.98 µM; 360 compounds, 39% hits; in the data active = activation above about 20%
# PPARg-NCOR2 ag – agonists of PPARg-NCOR2 corepressor interaction, counter-screen for NR2E3 agonist project, biochemical, TR-FRET; 360 compounds, 45% hits; TR-FRET PPARg-NCOR2 coregulator interaction; shares compounds with NR2E3 ag-2; AID 504787, 2011; inhibition, % at 3.98 µM; in the data active = inhibition above about 20%;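 note: 0% = DMSO vehicle and 100% = wells without protein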
# * hit, by the source's call; x = no result given. This is a sample that favours compounds with a hit; in the whole collection about 1.8% have one here.
SMILES,Jurkat NFkB inh,GalR3 antagonist,Gli-Sufu block,NR2E3 ag-1,NR2E3 ag-2,697 NFkB inh,NR2E3 ag confirm,PPARg-NCOR2 ag
CN1C=C/C(=C\c2cc[n+](C)c3ccccc23)c2ccccc21,x,-3,77*,-9,x,x,x,x
CCc1cc2c(=O)n(-c3ccccc3)c(=S)[nH]c2s1,8,-3,13,-5,23*,27,1,-2
CN1/C(=C\C=C2/SC(=S)NC2=O)C(C)(C)c2ccccc21,29,-8,71*,2,1,-42,x,x
Cc1cc(C)cc(C(=O)Nc2nc3ccccc3[nH]2)c1,-87,-12,17,-101,-1,-75,x,x
CC(=O)NC(c1cccc([N+](=O)[O-])c1)c1ccc2cccnc2c1O (configuration not stated),49,-7,x,-27,x,-21,x,x
C=CCNC(=O)CSc1nc2sccc2c(=O)n1-c1ccccc1,18,-2,-10,9,23*,9,-5,-6
O=C(O)c1ccc(-n2cccc2/C=C2/SC(=O)N(CC(=O)N3CCCC3)C2=O)cc1,3,-9,25,-54,21*,-7,18,6
COc1cccc(C(=O)N[C@H](C(=O)N2CCC[C@H]2C(=O)NCc2ccccc2)c2ccccc2)c1,x,-7,x,x,x,x,x,x
CN1OC[C@@H]2CN3C(=NCCc4ccccc4)Sc4ccccc4[C@@H]3C[C@@H]21,x,-9,x,x,x,x,x,x
COc1ccc(C2C3=C(CCCC3=O)Nc3ccc4ncccc4c32)cc1OC (configuration not stated),-20,-4,-1,5,1,-7,x,x
O=C(c1cccc(-c2cncc3nccn23)c1)N1CCOCC1,x,-5,x,-9,x,x,x,x
CCc1c(C(=O)Nc2ccccc2)c(C)[nH]c(=S)c1C#N,-15,-2,-2,-4,30*,6,2,-3
O=C(CCc1ccccc1)c1ccc2c(c1)OCCCO2,-93,-4,-74,-156,-1,-128,x,x
CCn1c(CNc2ccc(C(=O)O)cc2)nc2ccccc21,-2,-1,0,-2,-2,13,x,x
Nc1[nH]c(C(=O)c2ccccc2)c(-c2cccc3ccccc23)c1C(=O)NCc1ccc(F)c(F)c1,x,-2,x,x,x,x,x,x
COc1ccc(S(=O)(=O)NC2CC(C)(C)NC(C)(C)C2)c2ccccc12,9,-2,11,-14,-1,-8,x,x
Cc1ccc(SCc2[nH]nc3c2C(c2cccnc2)C(C#N)=C(N)O3)cc1 (configuration not stated),-12,-1,2,-17,0,12,x,x
Cc1ccc(NC(=O)c2ccc3c(c2)CCN3S(C)(=O)=O)cc1C,-48,-6,-32,-93,3,-45,x,x
CCCCn1c(CN2CCN(c3cccc(Cl)c3)CC2)nc2c1c(=O)n(C)c(=O)n2C,9,-6,20,-14,-1,-1,x,x
O=C1C=C(O)c2cccc3cccc1c23,9,-2,22,-26,23*,6,11,19
Cn1c(N)c(C(=O)CSc2nc(C3CC3)n(-c3ccccc3)n2)c(=O)[nH]c1=O,-1,-1,-1,1,24*,10,-16,-3
C/C(=N\NC(=O)c1cc2ccccc2cc1O)c1ccccn1,-7,-8,90*,-39,3,-183,x,x
Cc1cc(C)n(-c2nc(NC(C)C)nc(NC(C)C)n2)n1,0,-5,6,81*,2,-5,x,x
Cc1cc(C)nc(SCc2ccc(C(=O)N/N=C/c3cccc(O)c3O)cc2)n1,42,5,84*,-10,-1,-123,x,x
Cc1ccccc1CSCC(=O)N1CCN(c2ccccc2)CC1,-18,-4,-26,-69,5,-40,x,x
SMILES,Jurkat NFkB inh,GalR3 antagonist,Gli-Sufu block,NR2E3 ag-1,NR2E3 ag-2,697 NFkB inh,NR2E3 ag confirm,PPARg-NCOR2 ag
Cc1cc(-n2c(SCC(=O)NCCC3=CCCCC3)nc3n[nH]c(C)c3c2=N)ccc1Cl,26,-9,17,19,59*,-23,10,3
COc1cccc(C2C3=C(CCCC3=O)Nc3nc(-c4cc(OC)c(OC)c(OC)c4)nn32)c1 (configuration not stated),-12,-2,16,35,0,22,x,x
Brc1ccc2[nH]c3c(N4CCc5ccccc5C4)ncnc3c2c1,-6,x,72*,x,0,-35,x,x
O=C(c1cccs1)N1CCCC1,7,-2,-3,-10,-2,30,x,x
CCOc1ccc(-n2nc3c(=S)[nH]nc(C)c3c2C)cc1,7,-5,-1,1,26*,27,15,22*
COc1cccc(OCc2nc3ncc(Br)cc3[nH]2)c1,22,8,-20,-108,20*,-85,11,26*
COC(=O)c1ccc2c(c1)C(C)(C)C(/C=C/c1ccccc1O)=[N+]2C,32,-4,65*,39,7,-34,x,x
COc1ccc(N(C(=O)c2ccco2)C(C(=O)NC2CCCC2)c2cc(OC)c(OC)c(OC)c2)cc1 (configuration not stated),-3,-3,-9,-3,3,-1,x,x
COc1ccc(C=NNC(=S)Nc2ccc(F)cc2)cc1OC,x,2,-6,9,x,x,x,x
Nc1ccc(N2CCCCC2)c2nonc12,-7,-4,17,-43,43*,11,-16,-14
CCc1ccc(-c2nc(CN3CCC(C(=O)NCc4ccc(F)cc4)CC3)c(C)o2)cc1,5,-3,93*,-49,1,9,x,x
Cc1ccccc1Nc1cc2ccccc2c(=O)[nH]1,6,x,3,13,25*,18,16,10
COc1ccc(OCc2nc3c4cc(OC)c(OC)cc4nc(=S)n3[nH]2)cc1,13,-10,3,18,21*,25,6,11
C[C@@H]1CN(C(=O)OC(C)(C)C)CCN1c1ccc(N2CC[C@@H](O)C2)c(C#N)c1,x,0,x,x,x,x,x,x
O=S(=O)(Nc1ccccc1O)c1ccc(-c2ccccc2)cc1,-8,-2,2,0,3,-5,x,x

# Bioassay records: PubChem, several laboratories
